Results reported in ChEMBL document CHEMBL3098016, “Biphenyl derivatives incorporating urea unit as novel VEGFR-2 inhibitors: design, synthesis and biological evaluation” (Bioorg Med Chem, 2014).
Blank lines part the entries; values can stand above or below the molecule they belong to.

Columns and labels:
[1] = molecular target: Vascular endothelial growth factor receptor 2 (Homo sapiens, UniProt P35968); assay: Inhibition of VEGFR2 (unknown origin) after 30 mins by HTRF assay
[2] = Antiproliferative activity against human SGC7901 cells after 48 hrs by MTT assay; conditions: SGC-7901, 48 h
[3] = Antiproliferative activity against human SH-SY5Y cells after 48 hrs by MTT assay
[4] = test system: LoVo; assay: Antiproliferative activity against human LoVo cells after 48 hrs by MTT assay
[5] = test system: K562; assay: Antiproliferative activity against human K562 cells after 48 hrs by MTT assay; conditions: K562, 48 h
[6] = test system: MDA-MB-231; assay: Antiproliferative activity against human MDA-MB-231 cells after 48 hrs by MTT assay; format: functional, cell-based; conditions: MDA-MB-231, 48 h
Summary of the method: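 Cells in exponential growth plated at 1 × 10⁴ cells/well and incubated 24 h at 37 °C. Compounds were then added at various concentrations for 48 h. MTT (5 mg/mL) was added, followed by 4 h at 37 °C. Supernatant was removed and formazan dissolved in DMSO, with absorbance read at 490 nm. IC50 in µM.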

Vascular endothelial growth factor receptor 2, sequence (P35968 whole entry): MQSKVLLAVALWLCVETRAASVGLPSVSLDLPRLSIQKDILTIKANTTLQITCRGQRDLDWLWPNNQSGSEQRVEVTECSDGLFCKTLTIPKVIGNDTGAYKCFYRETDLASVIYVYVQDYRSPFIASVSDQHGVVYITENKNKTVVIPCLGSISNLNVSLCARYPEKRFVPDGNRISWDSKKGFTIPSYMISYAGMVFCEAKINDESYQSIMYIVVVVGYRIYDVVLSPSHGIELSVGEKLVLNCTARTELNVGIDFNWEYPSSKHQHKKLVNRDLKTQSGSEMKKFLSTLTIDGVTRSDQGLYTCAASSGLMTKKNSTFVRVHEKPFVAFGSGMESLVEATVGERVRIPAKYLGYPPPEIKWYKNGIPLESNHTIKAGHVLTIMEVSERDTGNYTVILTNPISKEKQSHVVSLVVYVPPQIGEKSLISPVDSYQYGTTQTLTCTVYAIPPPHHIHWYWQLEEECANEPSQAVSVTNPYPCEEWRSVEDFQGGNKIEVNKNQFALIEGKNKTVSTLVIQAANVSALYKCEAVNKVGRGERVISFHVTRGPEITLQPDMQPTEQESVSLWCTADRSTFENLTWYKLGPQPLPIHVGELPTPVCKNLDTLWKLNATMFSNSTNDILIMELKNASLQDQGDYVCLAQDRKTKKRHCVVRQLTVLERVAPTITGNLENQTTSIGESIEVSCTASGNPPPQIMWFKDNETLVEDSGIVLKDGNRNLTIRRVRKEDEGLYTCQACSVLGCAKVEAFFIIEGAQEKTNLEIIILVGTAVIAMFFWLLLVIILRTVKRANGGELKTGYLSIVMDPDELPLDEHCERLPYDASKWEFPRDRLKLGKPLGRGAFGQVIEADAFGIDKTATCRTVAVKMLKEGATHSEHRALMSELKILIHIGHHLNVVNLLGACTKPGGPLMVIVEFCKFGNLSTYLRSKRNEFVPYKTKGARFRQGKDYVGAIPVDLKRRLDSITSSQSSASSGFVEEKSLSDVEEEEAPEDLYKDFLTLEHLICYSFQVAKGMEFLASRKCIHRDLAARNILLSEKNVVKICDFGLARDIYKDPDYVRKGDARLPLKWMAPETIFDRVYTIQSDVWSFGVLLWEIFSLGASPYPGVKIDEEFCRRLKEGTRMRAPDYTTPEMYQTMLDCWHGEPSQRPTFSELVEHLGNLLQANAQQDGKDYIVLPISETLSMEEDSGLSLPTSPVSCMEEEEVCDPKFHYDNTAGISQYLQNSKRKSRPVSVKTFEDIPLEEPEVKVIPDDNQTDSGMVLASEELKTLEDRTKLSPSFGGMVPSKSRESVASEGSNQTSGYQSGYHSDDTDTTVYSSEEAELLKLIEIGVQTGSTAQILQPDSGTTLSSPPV

IC50 [1]: > 0.3 µM
SMILES: CCN(CC)CCOc1ccc(NC(=O)Nc2cc(OC)c(OC)c(-c3ccc(C(C)=O)c(OC)c3)c2)cc1

IC50 [1]: > 0.3 µM
SMILES: COc1cc(-c2cc(NC(=O)Nc3ccc(OCCN(C)C)cc3C)cc(OC)c2OC)ccc1C(C)=O

IC50 [1]: > 0.3 µM
SMILES: COc1cc(-c2cc(NC(=O)Nc3cc(OCCN4CCCCC4)ccc3C)cc(OC)c2OC)ccc1C(C)=O

IC50 [4]: 6.56 µM
IC50 [5]: 0.86 µM
IC50 [6]: 35 µM
SMILES: CNC(=O)c1cc(Oc2ccc(NC(=O)Nc3ccc(Cl)c(C(F)(F)F)c3)cc2)ccn1 [SORAFENIB]
IC50 [2]: 101 µM
IC50 [3]: 5.73 µM

The remaining lines, values behind:

SMILES: COc1cc(-c2cc(NC(=O)Nc3ccc(OCCN(C)C)cc3)cc(OC)c2OC)ccc1C(C)=O
IC50 [1]: > 0.3 µM

SMILES: COc1cc(-c2cc(NC(=O)Nc3ccc(OCCN4CCOCC4)cc3)cc(OC)c2OC)ccc1C(C)=O
IC50 [1]: > 0.3 µM

SMILES: COc1cc(-c2cc(NC(=O)Nc3ccc(OCCCN4CCOCC4)cc3)cc(OC)c2OC)ccc1C(C)=O
IC50 [2]: 80.9 µM
IC50 [3]: 10.4 µM
IC50 [4]: 11.1 µM
IC50 [5]: 2.23 µM

SMILES: CCN(CC)CCOc1ccc(NC(=O)Nc2cc(OC)c(OC)c(-c3ccc(/C(C)=N/O)c(OC)c3)c2)c(C)c1
IC50 [1]: > 0.3 µM
